Tests used:
Lysyl oxidase homolog 2 [1] = target: T1, Lysyl oxidase homolog 2 (Homo sapiens, UniProt Q9Y4K0); assay: Inhibition of human LOXL2 expressed in CHO cells assessed as reduction of H2O2 production from oxidative deamination of DAP preincubated for 2 hrs followed by substrate addition in presence of 0.1% BSA measured every 2 mins for 1 hr by amplex red reagent-based fluorescence assay; format: cell-based
T1 sequence (Q9Y4K0 whole entry): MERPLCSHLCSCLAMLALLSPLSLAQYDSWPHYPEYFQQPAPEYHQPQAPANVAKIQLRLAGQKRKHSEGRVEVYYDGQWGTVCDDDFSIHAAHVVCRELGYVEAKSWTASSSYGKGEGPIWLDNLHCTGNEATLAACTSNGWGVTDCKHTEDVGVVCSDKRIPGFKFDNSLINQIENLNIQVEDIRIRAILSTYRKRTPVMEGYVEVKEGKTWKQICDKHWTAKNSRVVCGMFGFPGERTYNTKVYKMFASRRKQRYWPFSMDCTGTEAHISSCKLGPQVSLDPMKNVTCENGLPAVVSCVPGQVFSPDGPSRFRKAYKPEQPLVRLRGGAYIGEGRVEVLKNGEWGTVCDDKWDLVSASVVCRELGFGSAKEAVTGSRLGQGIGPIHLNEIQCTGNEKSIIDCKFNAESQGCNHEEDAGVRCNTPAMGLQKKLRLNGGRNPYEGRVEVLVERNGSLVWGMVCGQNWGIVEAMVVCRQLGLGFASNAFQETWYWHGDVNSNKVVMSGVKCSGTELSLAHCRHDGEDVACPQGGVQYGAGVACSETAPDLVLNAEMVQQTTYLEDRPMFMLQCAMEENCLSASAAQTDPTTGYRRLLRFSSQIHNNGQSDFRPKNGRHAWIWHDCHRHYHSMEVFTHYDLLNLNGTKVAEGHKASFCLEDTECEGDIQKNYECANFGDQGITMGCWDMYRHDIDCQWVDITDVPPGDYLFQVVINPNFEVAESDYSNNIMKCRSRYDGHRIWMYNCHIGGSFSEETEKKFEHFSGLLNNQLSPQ

Protein-lysine 6-oxidase = target: T2, Protein-lysine 6-oxidase (Homo sapiens, UniProt P28300); assay: Inhibition of human LOX expressed in HEK cells assessed as reduction of H2O2 production from oxidative deamination of DAP preincubated for 2 hrs followed by substrate addition in presence of 0.1% BSA measured every 2 mins for 1 hr by amplex red reagent-based fluorescence assay; format: cell-based
T2 sequence (P28300 whole entry): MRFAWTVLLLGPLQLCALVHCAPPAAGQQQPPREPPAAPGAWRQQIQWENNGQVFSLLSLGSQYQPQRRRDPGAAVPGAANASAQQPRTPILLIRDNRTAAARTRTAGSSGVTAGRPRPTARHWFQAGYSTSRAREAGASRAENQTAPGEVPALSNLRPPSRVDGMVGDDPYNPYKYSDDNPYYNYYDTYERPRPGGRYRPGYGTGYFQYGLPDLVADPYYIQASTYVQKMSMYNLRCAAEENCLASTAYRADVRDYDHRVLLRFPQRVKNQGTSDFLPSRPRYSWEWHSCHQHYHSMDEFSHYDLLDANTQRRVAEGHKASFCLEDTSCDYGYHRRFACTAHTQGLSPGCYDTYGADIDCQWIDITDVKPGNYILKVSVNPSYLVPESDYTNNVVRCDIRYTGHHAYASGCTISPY

[2] = target: T3, Lysyl oxidase homolog 2 (Homo sapiens) (UniProt Q9Y4K0); assay: (§1) Inhibition of recombinant human LOXL2 expressed in human whole blood assessed as reduction of H2O2 production from oxidative deamination of DAP preincubated for 2 hrs followed by substrate addition measured every 2 mins for 1 hr by amplex red reagent-based fluorescence assay
T3 sequence (whole entry): T1 sequence (Q9Y4K0 whole entry)

Lysyl oxidase homolog 2 [3] = target: T1, Lysyl oxidase homolog 2; assay: as §1
[4] = Cmax in C57BL/6 mouse lung at 30 mg/kg, po by LC-MS/MS analysis; format: ADME, organism-based; parameters: dose 30 mg/kg, route oral
Summary of the method: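 Normal C57BL/6 mice, n = 3 per time point, received a single oral 30 mg/kg dose formulated in 0.5% methylcellulose.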

[5] = target: T4, Lysyl oxidase homolog 2 (Mus musculus) (UniProt P58022); assay: (§2) Inhibition of recombinant mouse LOXL2 expressed in mouse whole blood assessed as reduction of H2O2 production from oxidative deamination of DAP preincubated for 2 hrs followed by substrate addition measured every 2 mins for 1 hr by amplex red reagent-based fluorescence assay
T4 sequence (whole entry): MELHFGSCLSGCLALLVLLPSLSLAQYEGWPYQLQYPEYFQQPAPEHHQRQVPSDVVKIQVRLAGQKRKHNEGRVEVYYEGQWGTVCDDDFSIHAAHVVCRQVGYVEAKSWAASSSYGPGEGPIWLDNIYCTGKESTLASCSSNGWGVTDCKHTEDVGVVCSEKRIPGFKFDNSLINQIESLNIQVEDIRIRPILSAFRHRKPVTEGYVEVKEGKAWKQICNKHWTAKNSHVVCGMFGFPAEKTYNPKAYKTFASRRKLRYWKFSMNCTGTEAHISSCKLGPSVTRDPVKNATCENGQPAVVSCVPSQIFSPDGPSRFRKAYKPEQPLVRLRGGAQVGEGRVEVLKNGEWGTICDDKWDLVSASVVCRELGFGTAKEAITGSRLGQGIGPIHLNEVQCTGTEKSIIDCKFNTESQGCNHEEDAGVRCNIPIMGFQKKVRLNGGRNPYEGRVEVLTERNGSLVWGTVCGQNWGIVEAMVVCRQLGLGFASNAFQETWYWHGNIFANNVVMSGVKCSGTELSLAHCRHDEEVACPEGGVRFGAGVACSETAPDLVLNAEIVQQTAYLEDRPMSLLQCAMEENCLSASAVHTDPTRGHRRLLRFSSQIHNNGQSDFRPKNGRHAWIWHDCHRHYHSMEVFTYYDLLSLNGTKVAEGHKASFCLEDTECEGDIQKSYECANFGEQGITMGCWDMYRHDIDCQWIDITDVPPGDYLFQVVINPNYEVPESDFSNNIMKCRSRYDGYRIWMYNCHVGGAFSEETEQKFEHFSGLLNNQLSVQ

Lysyl oxidase homolog 2 [6] = target: T5, Lysyl oxidase homolog 2 (Mus musculus, UniProt P58022); assay: as §2
T5 sequence (P58022 whole entry): T4 sequence (whole entry)

Mus musculus [7] = assay: Toxicity in C57BL/6 mouse assessed as mortality at 3 to 60 mg/kg, po qd administered 15 days starting 1 day prior to bleomycin instillation; format: organism-based; settings: in vivo
Summary of the method: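 Male C57BL/6 mice, 6 to 7 weeks old. Lung fibrosis induced by a single oropharyngeal bleomycin dose (1.5 U/kg). Compound given orally once daily at 3, 10, 30 or 60 mg/kg for 15 days, starting 1 day before bleomycin. Mortality and body weight loss monitored; lungs taken at day 14 post-bleomycin.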

Mus musculus [8] = assay: Antifibrotic activity in C57BL/6 mouse assessed as reduction of lung fibrosis administered as po qd for 15 days starting 1 day prior to bleomycin instillation measured on day 14 post bleomycin instillation by Masson's trichrome staining-based assay; format: functional
Summary of the method: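 Lung fibrosis induced in male C57BL/6 mice aged 6 to 7 weeks by a single oropharyngeal dose of bleomycin (1.5 U/kg). Compound given orally once daily at 3, 10, 30 or 60 mg/kg for 15 days, starting 1 day before bleomycin. Lungs taken at day 14 post-bleomycin, stained with H&E and Masson's trichrome, and an Ashcroft score assigned.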

[9] = Protein binding in human plasma; format: ADME, cell-free; settings: read-out: PPB (converted)

Work on `Cl.NCc1cc(Oc2cccc(C(=O)N3C[C@@H](O)[C@H](F)C3)c2)nc(C(F)(F)F)c1` (racemic) yielded an IC50 (Lysyl oxidase homolog 2 [1]) of 0.1 µM, an IC50 (Protein-lysine 6-oxidase) of 35 µM and an IC90 [2] of 5.4 µM. The IC50 (Lysyl oxidase homolog 2 [3]) was 0.87 µM, the Cmax [4] was 21 µM and the IC90 [5] was 5.6 µM. The IC50 (Lysyl oxidase homolog 2 [6]) was 0.86 µM, the Activity (Mus musculus [7]) was “Non-Toxic” and the Activity (Mus musculus [8]) was “Dose-dependent effect”. It also gave a minimal effective dose (Mus musculus [8]; C57BL/6, po, read-out: MED) of 30 mg/kg and a fraction unbound [9] of 0.32.
